Measurements from ChEMBL document CHEMBL1649143, “In vitro activities of fluconazole and voriconazole against clinical isolates of Candida spp. determined by disk diffusion testing in Turin, Italy” (2009).
Values after ≈ are worked out from the molar mass of the structure shown.

Assays:
[1] = system: Cyberlindnera jadinii; test: Antifungal against Candida utilis assessed as percent susceptible isolates at 1 ug/disc by CLSI M44-A disk diffusion method; assay type: functional
Outline: (§1)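 Agar disk diffusion per CLSI M44-A on clinical Candida isolates collected in Turin, Italy; 1,024 isolates tested in total. Each isolate was classed as susceptible (S), susceptible-dose dependent (SDD) or resistant (R), and the percentage of isolates per species in each category was reported.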

[2] = system: Nakaseomyces glabratus; test: Antifungal activity against Candida glabrata assessed as dose dependent percent susceptible isolates at 1 ug/disc by CLSI M44-A disk diffusion method; assay type: functional; outline: as §1
[3] = system: Pichia norvegensis; test: Antifungal activity against Candida norvegensis assessed as percent dose dependent percent susceptible isolates at 1 ug/disc by CLSI M44-A disk diffusion method; assay type: functional; outline: as §1
[4] = system: Pichia kudriavzevii; test: Antifungal activity against Candida krusei assessed as percent susceptible isolates at 1 ug/disc by CLSI M44-A disk diffusion method; assay type: functional; outline: as §1
[5] = system: Kluyveromyces marxianus; test: Antifungal activity against Candida kefyr by reference dilution method; assay type: functional
[6] = system: Pichia kudriavzevii; test: Antifungal activity against Candida krusei by reference dilution method; assay type: functional
[7] = system: Pichia kudriavzevii; test: Antifungal activity against Candida krusei assessed as percent resistant isolates at 1 ug/disc by CLSI M44-A disk diffusion method; assay type: functional; outline: as §1
[8] = system: Diutina rugosa; test: Antifungal activity against Candida rugosa assessed as percent susceptible isolates at 1 ug/disc by CLSI M44-A disk diffusion method; assay type: functional; outline: as §1
[9] = Antifungal activity against Candida holmii assessed as percent susceptible isolates at 1 ug/disc by CLSI M44-A disk diffusion method; assay type: functional; details: Kazachstania exigua; outline: as §1
[10] = system: Candida; test: Antifungal activity against Candida sp. by reference dilution method; assay type: functional
[11] = system: Kluyveromyces marxianus; test: Antifungal activity against Candida kefyr assessed as percent susceptible isolates at 1 ug/disc by CLSI M44-A disk diffusion method; assay type: functional; outline: as §1
[12] = system: Pichia kudriavzevii; test: Antifungal activity against Candida krusei assessed as dose dependent percent susceptible isolates at 1 ug/disc by CLSI M44-A disk diffusion method; assay type: functional; outline: as §1
[13] = system: Nakaseomyces glabratus; test: Antifungal activity against Candida glabrata assessed as percent resistant isolates at 1 ug/disc by CLSI M44-A disk diffusion method; assay type: functional; outline: as §1
[14] = system: Nakaseomyces glabratus; test: Antifungal activity against Candida glabrata assessed as percent susceptible isolates at 1 ug/disc by CLSI M44-A disk diffusion method; assay type: functional; outline: as §1
[15] = system: [Candida] intermedia; test: Antifungal activity against Candida intermedia assessed as percent susceptible isolates at 1 ug/disc by CLSI M44-A disk diffusion method; assay type: functional, Sungouiella intermedia; outline: as §1
[16] = system: Clavispora lusitaniae; test: Antifungal activity against Candida lusitaniae assessed as percent susceptible isolates at 1 ug/disc by CLSI M44-A disk diffusion method; assay type: functional; outline: as §1
[17] = system: Nakaseomyces glabratus; test: Antifungal activity against Candida glabrata by reference dilution method; assay type: functional
[18] = Antifungal activity against Candida membranifaciens assessed as percent susceptible isolates at 1 ug/disc by CLSI M44-A disk diffusion method; assay type: functional; outline: as §1
[19] = system: Pichia norvegensis; test: Antifungal activity against Candida norvegensis assessed as percent susceptible isolates at 1 ug/disc by CLSI M44-A disk diffusion method
[20] = system: Candida albicans; test: Antifungal activity against Candida albicans by reference dilution method; assay type: functional
[21] = system: Pichia fermentans; test: Antifungal activity against Candida lambica assessed as percent susceptible isolates at 1 ug/disc by CLSI M44-A disk diffusion method; assay type: functional; outline: as §1
[22] = system: Candida tropicalis; test: Antifungal activity against Candida tropicalis by reference dilution method; assay type: functional
[23] = Antifungal activity against Candida humicola assessed as percent susceptible isolates at 1 ug/disc by CLSI M44-A disk diffusion method; assay type: functional; outline: as §1
[24] = system: Kluyveromyces marxianus; test: Antifungal activity against Candida kefyr assessed as percent dose dependent percent susceptible isolates at 1 ug/disc by CLSI M44-A disk diffusion method; assay type: functional; outline: as §1
[25] = system: Candida tropicalis; test: Antifungal activity against Candida tropicalis assessed as dose dependent percent susceptible isolates at 1 ug/disc by CLSI M44-A disk diffusion method; assay type: functional; outline: as §1
[26] = system: Candida tropicalis; test: Antifungal activity against Candida tropicalis assessed as percent susceptible isolates at 1 ug/disc by CLSI M44-A disk diffusion method; assay type: functional; outline: as §1
[27] = system: Candida albicans; test: Antifungal activity against Candida albicans assessed as percent susceptible isolates at 1 ug/disc by CLSI M44-A disk diffusion method; assay type: functional; outline: as §1
[28] = system: Candida tropicalis; test: Antifungal activity against Candida tropicalis assessed as percent resistant isolates at 1 ug/disc by CLSI M44-A disk diffusion method; assay type: functional; outline: as §1
[29] = system: Candida parapsilosis; test: Antifungal activity against Candida parapsilosis by reference dilution method; assay type: functional; details: Lodderomyces parapsilosis
[30] = system: Pichia norvegensis; test: Antifungal activity against Candida norvegensis by reference dilution method; assay type: functional
[31] = system: Candida parapsilosis; test: Antifungal activity against Candida parapsilosis assessed as percent susceptible isolates at 1 ug/disc by CLSI M44-A disk diffusion method; assay type: functional; outline: as §1

SMILES: C[C@@H](c1ncncc1F)[C@](O)(Cn1cncn1)c1ccc(F)cc1F [VORICONAZOLE]
- Activity [1]: 100%
- Activity [2]: 3%
- Activity [3]: 7%
- Activity [4]: 92%
- MIC [5]: 0.008 µg/mL (≈ 0.0229 µM)
- MIC50 [5]: 0.01 µg/mL (≈ 0.0286 µM)
- MIC90 [5]: 0.06 µg/mL (≈ 0.172 µM)
- MIC50 [6]: 0.5 µg/mL (≈ 1.43 µM)
- MIC90 [6]: 2 µg/mL (≈ 5.73 µM)
- Activity [7]: 4%
- Activity [8]: 100%
- Activity [9]: 100%
- MIC50 [10]: 0.06 µg/mL (≈ 0.172 µM)
- MIC90 [10]: 1 µg/mL (≈ 2.86 µM)
- Activity [11]: 96%
- Activity [12]: 4%
- Activity [13]: 11%
- Activity [14]: 87%
- Activity [15]: 100%
- Activity [16]: 100%
- MIC50 [17]: 0.25 µg/mL (≈ 0.716 µM)
- MIC90 [17]: 4 µg/mL (≈ 11.5 µM)
- Activity [18]: 100%
- Activity [19]: 93%
- MIC50 [20]: 0.06 µg/mL (≈ 0.172 µM)
- MIC90 [20]: 0.12 µg/mL (≈ 0.344 µM)
- Activity [21]: 100%
- MIC50 [22]: 0.12 µg/mL (≈ 0.344 µM)
- MIC90 [22]: 2 µg/mL (≈ 5.73 µM)
- Activity [23]: 100%
- Activity [24]: 4%
- Activity [25]: 3%
- Activity [26]: 90%
- Activity [27]: 99.8%
- Activity [28]: 7%
- MIC50 [29]: 0.06 µg/mL (≈ 0.172 µM)
- MIC90 [29]: 0.12 µg/mL (≈ 0.344 µM)
- MIC50 [30]: 0.25 µg/mL (≈ 0.716 µM)
- MIC90 [30]: 1 µg/mL (≈ 2.86 µM)
- Activity [31]: 100%
